Experimental findings from ChEMBL document CHEMBL1177865, “Synthesis and anticancer activity of some novel 2-substituted benzimidazole derivatives” (Eur J Med Chem, 2010) are described below.

Values after ≈ are worked out from the molar mass of the structure shown.

What all share (format): functional, cell-based
In one test the test system is HepG2. Nature of the test: Cytotoxicity against human HepG2 cells after 48 hrs by sulforhodamine B assay. The conditions noted are these: HepG2, 48 h. An outline of the steps: (§1)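 Cells seeded at 10^4 per well and allowed to attach for 24 h, then exposed to compound at 0, 1, 2.5, 5 and 10 μg/ml, triplicate wells per dose, 48 h at 37 °C, 5% CO2. Fixed, stained with sulforhodamine B, excess dye removed with acetic acid, bound dye dissolved in Tris EDTA, absorbance read. IC50 (μg/ml, 50% survival reduction) taken from triplicate dose–response curves.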
A general note: Sulforhodamine B stains cellular protein and so reports cell mass.

The test system of another test is MCF7. Nature of the test: Cytotoxicity against human MCF7 cells after 48 hrs by sulforhodamine B assay. As to conditions: MCF7, 48 h. A digest of the protocol:
as §1

For another test, the system named is HCT-116. As to the kind of experiment: Cytotoxicity against human HCT116 cells after 48 hrs by sulforhodamine B assay. The conditions noted are these: HCT-116, 48 h. An outline of the steps: as §1

Regarding `COc1ccccc1C1=CS/C(=C(\C#N)c2nc3cc(C(=O)O)ccc3[nH]2)N1c1ccc(Br)cc1`, the IC50 is 3.16 µg/mL (≈ 5.79 µM) with HepG2, 2.85 µg/mL (≈ 5.23 µM) in the test on MCF7 and 3.75 µg/mL (≈ 6.88 µM) in the test on HCT-116. The IC90 with HepG2 came to 9.31 µg/mL (≈ 17.1 µM); in the test on MCF7, 13.2 µg/mL (≈ 24.3 µM); with HCT-116, 12.1 µg/mL (≈ 22.1 µM).
For `Nc1c(-c2nc3cc(C(=O)O)ccc3[nH]2)sc(=S)n1Cc1ccccc1`, the IC50 in the test on HepG2 was 0.55 µg/mL (≈ 1.44 µM); in the test on MCF7, 3.51 µg/mL (≈ 9.18 µM); in the test with HCT-116, 4.23 µg/mL (≈ 11.1 µM). For the same molecule, the IC90 is 7.53 µg/mL (≈ 19.7 µM) in the test with HepG2, 14.1 µg/mL (≈ 36.8 µM) with MCF7 and 14 µg/mL (≈ 36.7 µM) with HCT-116.
In the case of `N#C/C(=C\c1ccc(F)cc1)c1nc2cc(Cl)ccc2[nH]1`, the 50% inhibitory concentration (IC50) came to 0.55 µg/mL (≈ 1.85 µM) in the test with HepG2, 3.41 µg/mL (≈ 11.5 µM) in the test with MCF7 and 8.4 µg/mL (≈ 28.2 µM) with HCT-116. For the same molecule, the IC90 stood at 7.62 µg/mL (≈ 25.6 µM) in the test on HepG2, 13.3 µg/mL (≈ 44.8 µM) in the test with MCF7 and 14.8 µg/mL (≈ 49.8 µM) in the test with HCT-116.
Take `N#CC(=C1CCCCC1)c1nc2cc(C(=O)O)ccc2[nH]1`: the IC50 with HepG2 worked out at 1.65 µg/mL (≈ 5.87 µM); with MCF7 it was 2.15 µg/mL (≈ 7.64 µM); in the test on HCT-116 it was 8.25 µg/mL (≈ 29.3 µM). Further, the IC90 amounted to 8.61 µg/mL (≈ 30.6 µM) in the test with HepG2, 11.7 µg/mL (≈ 41.6 µM) in the test with MCF7 and 14.2 µg/mL (≈ 50.4 µM) in the test with HCT-116.
`N#C/C(=C1\SCC(=O)N1c1ccccc1)c1nc2cc(Cl)ccc2[nH]1`: the IC50 in the test with HepG2 was determined as 0.93 µg/mL (≈ 2.54 µM); with MCF7, 2.83 µg/mL (≈ 7.71 µM); in the test on HCT-116, 3.72 µg/mL (≈ 10.1 µM). The values for the IC90 with HepG2, with MCF7 and with HCT-116 were 7.89 µg/mL (≈ 21.5 µM), 12.6 µg/mL (≈ 34.4 µM) and 12 µg/mL (≈ 32.8 µM), respectively.
`N#C/C(=C1\SCCCN1c1ccccc1)c1nc2cc(C(=O)O)ccc2[nH]1`: the IC50 worked out at 1.87 µg/mL (≈ 4.97 µM) with HepG2, 4.04 µg/mL (≈ 10.7 µM) in the test with MCF7 and 9.39 µg/mL (≈ 24.9 µM) in the test on HCT-116. The 90% effect concentration (IC90) with HepG2 turned out to be 8.8 µg/mL (≈ 23.4 µM); in the test with MCF7 it was 15 µg/mL (≈ 39.9 µM); in the test with HCT-116 it was 14.7 µg/mL (≈ 39.1 µM).
On to `N#C/C(=C1\SC(=O)CN1C1CCCCC1)c1nc2cc(C(=O)O)ccc2[nH]1`, for which the figures for the IC50 in the test with HepG2, with MCF7 and with HCT-116 were 1.35 µg/mL (≈ 3.53 µM), 3.83 µg/mL (≈ 10 µM) and 5.52 µg/mL (≈ 14.4 µM), respectively. Besides, the IC90 stood at 9.15 µg/mL (≈ 23.9 µM) in the test on HepG2, 15 µg/mL (≈ 39.3 µM) in the test with MCF7 and 14.1 µg/mL (≈ 36.9 µM) in the test with HCT-116.
Take `COc1cccc2c1C(=O)c1c(O)c3c(c(O)c1C2=O)C[C@@](O)(C(=O)CO)C[C@@H]3O[C@H]1C[C@H](N)[C@H](O)[C@H](C)O1` [DOXORUBICIN]: the figures for the IC50 in the test on HepG2 and with HCT-116 were 0.59 µg/mL (≈ 1.09 µM) and 0.65 µg/mL (≈ 1.2 µM), respectively. The IC90 with HepG2 stood at 6.82 µg/mL (≈ 12.5 µM); in the test on MCF7 it was 8.77 µg/mL (≈ 16.1 µM); in the test on HCT-116, 7.32 µg/mL (≈ 13.5 µM).

Broadly, the IC50 is the point on the concentration scale where inhibition reaches its midpoint. A higher IC50 goes with a need for much substance. The IC90 is the concentration needed for an effect of 90%. Low values mean greater potency, high ones weaker potency.
